Results as given in PMC7611355 (Bioconjugate chemistry, 2020).

Assays:
[1] = Ex vivo biodistribution by gamma counting; type: in vivo, BALB/c mice; details: 120 min postinjection
Method in brief: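 Female BALB/c mice (6-8 weeks, 17-20 g; 5 per tracer) were anaesthetised with isoflurane (2-3% in oxygen) and the radiotracer (100 ± 15 µL, 2.2-16.2 MBq) was injected via a tail-vein cannula. After a 1 h PET scan the mice recovered and were culled at 2 h postinjection. Organs were harvested, weighed and gamma-counted against standards prepared from the injected material, giving %ID/g.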

[2] = Dynamic PET-CT imaging, ROI pharmacokinetics in healthy mice; type: in vivo, BALB/c mice
[3] = In vitro calcium mineral binding: mean across non-HAp calcium minerals; details: saline, room temperature, 1 h
Method in brief: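 Each calcium salt (carbonate, dibasic phosphate, pyrophosphate, β-tricalcium phosphate, oxalate; 1 mg) was suspended in saline (1 mL). Radiotracer (~700 kBq) was added and shaken for 1 h at room temperature. After centrifuging at 9677 g for 5 min, supernatant and pellet activities were counted separately.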

[4] = In vitro calcium mineral binding: hydroxyapatite
Method in brief: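 Hydroxyapatite (1 mg) was suspended in saline (1 mL). For blocking, the suspension was preincubated overnight with unlabelled agent: pamidronate (27.9 mg, 100 µmol), alendronate or sodium fluoride, matched to each tracer. Radiotracer (~700 kBq) was added and shaken for 1 h at room temperature. After centrifuging at 9677 g for 5 min, supernatant and pellet activities were counted.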

[5] = Shelf life at room temperature; type: physicochemical; details: solid; measured by NMR, MS, and elemental analysis
[6] = cited from earlier work

| shelf life at room temperature [5] | SMILES | femur uptake [1] [%ID/g] | area under the curve from 3-59 min (AUC3-59) ([2]; heart ROI as proxy for blood) [%ID min mL^-1] | knee uptake (ROI image analysis) ([2]; mice, i.v., at 60 min postinjection) [%ID mL^-1] | mean binding across non-HAp minerals [3] [%] | mean binding to HAp ([4]; saline, room temperature, 1 h, non-blocked) [%] | mean blocked binding to HAp ([4]; salt preincubated with excess unlabeled BP or fluoride) [%] | pKa (amine) [6] |
| --- | --- | --- | --- | --- | --- | --- | --- | --- |
| – | [18F-].[Na+] [[^18F]NaF] | 47.1 ± 8.3 | 122.3 ± 5.1 | 54.5 ± 5.1 | 8.4 ± 4.6 | 88.4 ± 4.6 | 2.2 ± 0.2 | – |
| at least 4485 days | NCCC(O)(P(=O)(O)O)P(=O)(O)O [Pamidronate, pamidronate disodium dihydrate] | – | – | – | – | – | – | 10.40-13.06 |
